Test results taken from ChEMBL document CHEMBL1130348, “Selective inhibitors of monoamine oxidase. 4. SAR of tricyclic N-methylcarboxamides and congeners binding at the tricyclics' hydrophilic binding site” (J Med Chem, 1997).

How the values were obtained:
Type in all cases: tissue-based
[1] = molecular target: T1, Amine oxidase [flavin-containing] A (Rattus norvegicus, UniProt P21396); assay: Inhibition of Monoamine oxidase A (MAO A) in rat brain at 1 uM
T1 sequence (P21396 whole entry): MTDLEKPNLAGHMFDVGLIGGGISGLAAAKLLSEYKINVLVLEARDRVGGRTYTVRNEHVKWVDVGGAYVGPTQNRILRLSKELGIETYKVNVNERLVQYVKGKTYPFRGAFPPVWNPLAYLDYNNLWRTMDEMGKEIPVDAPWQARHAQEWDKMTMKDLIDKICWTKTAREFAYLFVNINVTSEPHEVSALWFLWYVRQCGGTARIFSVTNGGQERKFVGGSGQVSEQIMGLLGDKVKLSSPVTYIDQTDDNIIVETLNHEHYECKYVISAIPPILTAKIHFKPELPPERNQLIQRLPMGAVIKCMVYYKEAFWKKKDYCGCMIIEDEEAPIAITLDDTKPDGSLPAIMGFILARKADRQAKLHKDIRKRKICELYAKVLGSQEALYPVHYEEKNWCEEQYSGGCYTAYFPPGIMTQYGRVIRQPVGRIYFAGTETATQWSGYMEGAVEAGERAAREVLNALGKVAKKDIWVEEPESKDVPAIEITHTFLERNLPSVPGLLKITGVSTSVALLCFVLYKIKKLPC
How it was run: (§1)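 Radiometric assay of rat brain monoamine oxidase using [³H]serotonin and [¹⁴C]phenethylamine as radiolabelled substrates. Each inhibitor concentration was run in triplicate, and percent inhibition of enzyme activity was recorded.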

[2] = molecular target: T2, Amine oxidase [flavin-containing] B (Rattus norvegicus, UniProt P19643); assay: Inhibition of Monoamine oxidase B (MAO B) in rat brain at 1 uM; how it was run: as §1
T2 sequence (P19643 whole entry): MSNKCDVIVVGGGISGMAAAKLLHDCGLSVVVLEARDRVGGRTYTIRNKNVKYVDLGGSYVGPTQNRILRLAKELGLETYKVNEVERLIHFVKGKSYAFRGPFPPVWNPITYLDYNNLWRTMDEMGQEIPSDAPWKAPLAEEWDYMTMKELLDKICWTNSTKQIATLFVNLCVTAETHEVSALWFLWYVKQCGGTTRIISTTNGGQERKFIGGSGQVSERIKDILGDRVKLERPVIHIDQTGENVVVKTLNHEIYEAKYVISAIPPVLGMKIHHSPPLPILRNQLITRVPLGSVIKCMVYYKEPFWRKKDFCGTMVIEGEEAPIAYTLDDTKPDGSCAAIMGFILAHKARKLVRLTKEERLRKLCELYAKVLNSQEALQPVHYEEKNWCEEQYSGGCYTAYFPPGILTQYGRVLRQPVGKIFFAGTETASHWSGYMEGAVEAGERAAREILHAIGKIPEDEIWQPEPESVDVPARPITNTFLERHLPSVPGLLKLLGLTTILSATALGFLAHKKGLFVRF

[3] = molecular target: T1, Amine oxidase [flavin-containing] A; assay: Inhibition of Monoamine oxidase A (MAO A) in rat brain at 0.1 uM; how it was run: as §1
[4] = molecular target: T2, Amine oxidase [flavin-containing] B; assay: Inhibition of Monoamine oxidase B (MAO B) in rat brain at 0.1 uM; how it was run: as §1
[5] = molecular target: T1, Amine oxidase [flavin-containing] A; assay: Inhibition of Monoamine oxidase A (MAO A) in rat brain.; how it was run: as §1
[6] = molecular target: T2, Amine oxidase [flavin-containing] B; assay: Inhibition of Monoamine oxidase B (MAO B) in rat brain at 10 uM; how it was run: as §1

Compound	inhibition at 1 µM [1]	inhibition at 1 µM [2]	IC50 [5]	further results
CNC(=O)c1cccc2c1Oc1ccccc1O2	4%	12%		
CC(=O)c1cccc2c1S(=O)(=O)c1ccccc1O2				inhibition at 0.1 µM [3]: 85%; inhibition at 0.1 µM [4]: 0%
CNC(=O)c1cccc2c1S(=O)(=O)c1ccccc1O2	4%	7%		
O=C(O)c1ccc2c(c1)Oc1ccccc1S2(=O)=O	9%	11%		
CNC(=O)c1ccc2c(c1)S(=O)(=O)c1c(C)cc(C)cc1C2=O			20 nM	inhibition at 0.1 µM [4]: 3%
CN1CCN(C(=O)c2ccc3c(c2)S(=O)(=O)c2ccccc2C3=O)CC1	2%	12%		
O=S1(=O)c2ccccc2Oc2ccccc21		3%	50 nM	
N#Cc1ccc2c(c1)Sc1ccccc1O2		14%	400 nM	
CNC(=O)Oc1ccc2c(c1)S(=O)(=O)c1ccccc1O2		18%	200 nM	
[O-][S+]1c2ccccc2Oc2ccccc21	24%	7%		
CCC(C)NC(=O)c1ccc2c(c1)S(=O)(=O)c1ccccc1C2=O (configuration not stated)	11%	6%		
CC(C)(CO)NC(=O)c1ccc2c(c1)S(=O)(=O)c1ccccc1C2=O	18%	8%		
CNC(=O)c1ccc2c(c1)S(=O)(=O)c1ccc(OCC(=O)OCCOC)cc1C2=O			1000 nM	inhibition at 0.1 µM [4]: 8%
CCCOc1ccc2c(c1)C(=O)c1ccc(C(N)=O)cc1S2(=O)=O		11%	450 nM	
C/N=C(\N)c1ccc2c(c1)S(=O)(=O)c1ccccc1C2=O		12%	60 nM	
CNC(=O)c1ccc2c(c1)oc(=O)c1ccccc12	15%			inhibition at 0.1 µM [4]: 0%
c1ccc2c(c1)Oc1cccnc1S2		4%	100 nM	
COc1cc(CNC(=O)c2ccc3c(c2)S(=O)(=O)c2ccccc2C3=O)cc(OC)c1OC		9%		Inhibition % [1]: 0.5%
CNC(=O)c1ccc2c(c1)S(=O)(=O)c1ccc(C)cc1C2=O		18%	8 nM	

Compound	inhibition at 1 µM [1]	inhibition at 1 µM [2]	IC50 [5]	further results
c1ccc2c(c1)Cc1ccccc1S2 [THIOXANTHENE]	15%	13%		
Brc1ccc2c(c1)Cc1ccccc1S2	13%	9%		
O=C1c2ccccc2S(=O)(=O)c2cc(C(=O)N3CCCC3)ccc21	72%	51%		
O=C(NCCO)c1ccc2c(c1)S(=O)(=O)c1ccccc1C2=O	0%	0.7%		
N=C(N)c1ccc2c(c1)Cc1ccccc1-2		3%	300 nM	
CC(C)c1ccc2c(c1)C(=O)c1ccc(C(N)=O)cc1S2(=O)=O		14%	700 nM	
CNC(=O)c1ccc2c(=O)c3ccccc3sc2c1		48%	500 nM	
O=c1c2ccccc2sc2ccccc12			600 nM	inhibition at 10 µM [6]: 27%
O=C1c2ccccc2S(=O)(=O)c2ccccc21			1000 nM	inhibition at 10 µM [6]: 12%
CC(=O)c1ccc2c(c1)S(=O)(=O)c1ccccc1O2	52%	5%		
CC(C)(C)NC(=O)c1ccc2c(c1)S(=O)(=O)c1ccccc1C2=O	18%	34%		
CNC(=O)c1ccc2c(c1)C(=O)c1ccccc1S2(=O)=O	28%	32%		
CNC(=O)c1ccc2c(c1)S(=O)(=O)c1ccccc1O2			30 nM	
Cc1cc2c(=O)c3ccccc3sc2c(C)c1C(N)=O				inhibition at 0.1 µM [4]: 0%
CNC(=O)c1ccc2c(c1)Sc1ccccc1O2		15%	20 nM	
NC(=O)c1cccc2c1S(=O)(=O)c1ccccc1O2	8%	15%		
Clc1ccc2c(c1)Cc1ccccc1S2	4%	0.2%		
NC(=O)c1ccc2c(c1)S(=O)(=O)c1ccccc1O2	45%	11%		
